The values that follow come from ChEMBL document CHEMBL2169796, “Antiproliferative and antimigratory actions of synthetic long chain n-3 monounsaturated fatty acids in breast cancer cells that overexpress cyclooxygenase-2” (J Med Chem, 2012).

SMILES strings stand for the structures. Activity calls are given as the source filed them. No cut-off for these calls is given here.

Assay [1] has as its system MDA-MB-468. As to the kind of experiment: Antiproliferative activity against human MDA-MB-468 cells after 48 hrs by MTT assay. Format: functional, cell-based. The settings on record: MDA-MB-468, 48 h. On the technique in general: Formazan colour is commonly taken as a measure of viable cells.
For assay [2], the system named is MDA-MB-468. The assay is described as follows: Proapoptotic activity in human MDA-MB-468 cells assessed as activation of caspase-3 by luminometry. Format: functional, cell-based.
For assay [3], the target named is T1, Prostaglandin G/H synthase 2 (Homo sapiens) (UniProt P35354).
T1 sequence (whole entry): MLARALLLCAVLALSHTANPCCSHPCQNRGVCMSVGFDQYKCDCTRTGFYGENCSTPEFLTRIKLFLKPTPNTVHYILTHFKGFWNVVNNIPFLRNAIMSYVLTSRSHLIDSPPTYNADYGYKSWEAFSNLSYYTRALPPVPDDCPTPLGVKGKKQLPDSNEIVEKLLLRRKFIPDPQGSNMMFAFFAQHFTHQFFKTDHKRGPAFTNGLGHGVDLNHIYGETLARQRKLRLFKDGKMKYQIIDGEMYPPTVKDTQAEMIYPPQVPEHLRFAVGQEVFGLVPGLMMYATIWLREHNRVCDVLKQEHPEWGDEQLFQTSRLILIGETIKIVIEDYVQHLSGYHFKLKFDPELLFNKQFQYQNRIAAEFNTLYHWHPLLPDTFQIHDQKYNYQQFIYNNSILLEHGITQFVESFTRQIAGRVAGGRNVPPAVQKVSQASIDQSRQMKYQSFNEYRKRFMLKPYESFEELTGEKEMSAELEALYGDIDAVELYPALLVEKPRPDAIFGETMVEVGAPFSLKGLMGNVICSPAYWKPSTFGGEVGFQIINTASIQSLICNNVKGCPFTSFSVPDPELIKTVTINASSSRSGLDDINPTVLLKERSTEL
The assay is described as follows: Inhibition of COX2 overexpressed in human MDA-MB-468 cells assessed as reduction in basal PGE2 level at 50 uM over 48 hrs by LC-MS-MS assay relative to control. Format: cell-based. The method in brief:
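Intact COX-2-overexpressing MDA-MB-468 cells given fatty acid (50 μM) for 48 h without added substrate; basal PGE2 in medium measured by LC-MS-MS, as % of control.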

The test system of assay [4] is MDA-MB-468. As to the kind of experiment: Antiproliferative activity against human MDA-MB-468 cells after 24 hrs by MTT assay. Format: functional, cell-based.
In assay [5] the test system is MDA-MB-468. The assay is described as follows: Cytotoxicity against human MDA-MB-468 cells assessed as reduction in viable cells after 48 hrs by trypan blue exclusion assay. In kind it is functional. The method in brief:
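COX-2-overexpressing MDA-MB-468 transfectants exposed to fatty acids at 20 and 50 μM for 48 h; viable cells counted by trypan blue exclusion, expressed as decrease from control.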

Assay [6] concerns MDA-MB-468. As to the kind of experiment: Inhibition of cell invasion in human MDA-MB-468 cells overexpressing COX-2 at 20 uM after 20 hrs by matrigel droplet assay relative to untreated-control. In kind it is functional. The method in brief:
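Cells (3.5 × 10^6/mL) mixed with Matrigel, 20 μL droplets set 5 min at 37 °C, then covered with endothelial growth medium-2 with 10% FBS containing fatty acid (10 or 20 μM) for 20 h at 37 °C, 5% CO2; cells migrating out of droplets counted by phase-contrast microscopy, vs DMSO control.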

Assay [7] addresses T1, Prostaglandin G/H synthase 2 (Homo sapiens). As to the kind of experiment: Inhibition of COX-2 overexpressed in human MDA-MB-468 cell lysate assessed as reduction in arachidonic acid-induced PGE2 formation at 50 uM by LC-MS-MS assay. Format: cell-free. The method in brief:
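Lysate of confluent COX-2-overexpressing MDA-MB-468 cells incubated with heme (10 μM), arachidonic acid (20 μM) and analogue (50 μM) in Tris-HCl 100 mM pH 8.0; quenched with ice-cold acetonitrile plus PGE2-d4, SPE cleanup, PGE2 quantified by negative-ion ESI LC-MS-MS.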

For assay [8] the target is unchanged. As to the kind of experiment: Inhibition of peroxidase activity of COX-2 overexpressed in human MDA-MB-468 cells at 50 uM by spectrophotometry; values are per cent of control.
Assay [9] has as its system MDA-MB-468. The assay is described as follows: Inhibition of cell invasion in human MDA-MB-468 cells overexpressing COX-2 at 10 uM after 20 hrs by matrigel droplet assay relative to untreated-control; values are per cent of control. The settings on record: MDA-MB-468, 20 h.
For assay [10], the system named is MDA-MB-468. The assay is described as follows: Inhibition of cell invasion in human MDA-MB-468 cells overexpressing COX-2 at 20 uM after 20 hrs by matrigel droplet assay relative to untreated-control; values are per cent of control. The settings on record: MDA-MB-468, 20 h.
The target of assay [11] is T1, Prostaglandin G/H synthase 2 (Homo sapiens). As to the kind of experiment: Inhibition of COX2 overexpressed in human MDA-MB-468 cells assessed as reduction in arachidonic acid-induced PGE2 production at 50 uM over 48 hrs by LC-MS-MS assay relative to control; values are per cent of control.
For assay [12] the target is unchanged. The assay is described as follows: Inhibition of COX2 overexpressed in human MDA-MB-468 cells assessed as reduction in basal PGE2 level at 50 uM over 48 hrs by LC-MS-MS assay relative to control; values are per cent of control.
Assay [13] shares this target. As to the kind of experiment: Inhibition of COX-2 overexpressed in human MDA-MB-468 cell lysate assessed as reduction in arachidonic acid-induced PGE2 formation at 50 uM by LC-MS-MS assay; values are per cent of control.

`CC/C=C\C/C=C\C/C=C\C/C=C\C/C=C\CCCC(=O)O` [ICOSAPENT]: in the assay on MDA-MB-468 [1], the IC50 is > 100 µM. Moreover, the EC50 in the assay on MDA-MB-468 [2] is > 100 µM.
For the compound `CC/C=C\CCCCCCCCCCCCC(=O)O`, the inhibition result (in assay [3]; with MDA-MB-468 [6]) was “inactive” each time. Besides, the Activity entry in the assay with MDA-MB-468 [4] is “Dose-dependent effect”. Moreover, the outcome with MDA-MB-468 [5] was inactive. Also, the IC50 with MDA-MB-468 [1] was > 100 µM. In addition, the EC50 in the assay on MDA-MB-468 [2] was 69 µM.
On to `CC/C=C\CCCCCCCCCCCCCCC(=O)O`, for which the inhibition result (in assay [3]; in the assay with MDA-MB-468 [6]) was “inactive” each time. In addition, in assay [7], the inhibition entry was “Active”. Besides, the Activity result with MDA-MB-468 [4] is “Dose-dependent effect”; with MDA-MB-468 [5], 20%. This compound gave a residual activity in assay [8] of 71%. For the same compound, the IC50 with MDA-MB-468 [1] amounted to 36 µM. The EC50 with MDA-MB-468 [2] stood at 43 µM.
Consider `CC/C=C\CCCCCCCCCCCCCC(=O)O`, for which the inhibition entry (in assay [3]; in the assay with MDA-MB-468 [6]) was “inactive” throughout. In addition, the Activity entry with MDA-MB-468 [4] was “Dose-dependent effect”. In the assay with MDA-MB-468 [5], the outcome was inactive. Further, in the assay on MDA-MB-468 [1], the IC50 was > 100 µM. Besides, the EC50 with MDA-MB-468 [2] is 54 µM.
For `CC/C=C\CCCCCCCCCCCCCCCCCC(=O)O`, the Activity result in the assay on MDA-MB-468 [4] was “Dose-dependent effect”. In addition, the result in the assay on MDA-MB-468 [5] was inactive. The residual activity in [8] came out at 58%; in assay [11] it was 40%; in [12], 45%; in assay [13], 42%. The compound also came in with a level, % of control at 10 µM in the assay on MDA-MB-468 [9] of 48%. The compound also had a level, % of control at 20 µM in the assay with MDA-MB-468 [10] of 48%. This compound registered a concentration for half-maximal inhibition (IC50) with MDA-MB-468 [1] of 21 µM. Further, the EC50 in the assay on MDA-MB-468 [2] came out at 26 µM.
Turning to `CC/C=C\CCCCCCCCCCCC(=O)O`, the inhibition result (in assay [3]; in the assay with MDA-MB-468 [6]) was “inactive” throughout. Besides, the Activity result was “Dose-dependent effect” with MDA-MB-468 [4] and 25% in the assay with MDA-MB-468 [5]. In addition, the IC50 with MDA-MB-468 [1] is > 100 µM. The EC50 in the assay with MDA-MB-468 [2] is > 100 µM.
On to `CCCCC/C=C\C/C=C\C/C=C\C/C=C\CCCC(=O)O` [ARACHIDONIC ACID], for which the IC50 in the assay with MDA-MB-468 [1] was > 100 µM. The EC50 in the assay with MDA-MB-468 [2] is > 100 µM.
Turning to `CC/C=C\CCCCCCCCCCCCCCCC(=O)O`, the Activity entry with MDA-MB-468 [4] was “Dose-dependent effect”. The result with MDA-MB-468 [5] was inactive. Besides, the residual activity in assay [8] came out at 62%; in assay [12], 46%; in [13], 42%. The compound further registered a level, % of control at 20 µM in the assay with MDA-MB-468 [10] of 75%. Besides, half-maximal inhibition in the assay with MDA-MB-468 [1] (IC50) required 31 µM. Besides, the EC50 in the assay on MDA-MB-468 [2] came out at 43 µM.
Turning to `CC/C=C\CCCCCCCCCCCCCCCCC(=O)O`, in the assay on MDA-MB-468 [4], the Activity entry was “Dose-dependent effect”. In addition, in the assay with MDA-MB-468 [5], the result was inactive. Further, the residual activity was 54% in [8], 40% in assay [11], 49% in [12] and 42% in [13]. Also, the level, % of control at 20 µM in the assay on MDA-MB-468 [10] was determined as 59%. Also, half-maximal inhibition in the assay on MDA-MB-468 [1] (IC50) was put at 9.3 µM. The EC50 in the assay on MDA-MB-468 [2] was found to be 12 µM.

By IC50 is commonly meant the concentration at which inhibition is half-maximal. As usually defined, the EC50 is the midpoint of the concentration-response curve.
